According to paper PMC5237706 (Acta Pharmaceutica Sinica. B, 2016):
Where two headings read alike, the source gives them in different places.

Key:
GSH-Px = experiment: Mitochondrial GSH-Px activity; assay type: biochemical, rat; details: 10 μmol/L, 15 and 30 min
Method in brief: (§1)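 Energized liver mitochondria from male Wistar rats incubated with test compound (10 μmol/L) for 15 or 30 min. Then sonicated in 5 s pulses for 5 cycles. SOD, GSH-Px and CAT activities measured with commercial kits per instructions. Mean±SEM of three independent experiments.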

[1] = test system: human hepatoma HepG2 cells; experiment: Antiproliferative activity, SRB assay, HepG2; assay type: cell-based; details: for TI 24 h / TI 48 h: TI=IC50 L02 normal cell/IC50 HepG2 cancer cell
Method in brief: (§2)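 Cells seeded at 5×10^4/well and grown 24 h, then exposed to test compound (DMSO stock) for 24 h or 48 h. Processed by standard SRB method with absorbance at 540 nm. IC50 from log plot of percent of control vs concentration. HepG2 kept in RPMI 1640; L02 and WI38 in DMEM; all with 10% FBS, 1% penicillin–streptomycin, 37 °C, 5% CO2. TI = IC50 normal cells / IC50 HepG2.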

[2] = test system: lipid peroxidation in the energized hepatic mitochondria; experiment: Mitochondrial lipid peroxidation induced by FeCl2/ascorbate; assay type: biochemical, rat; details: for inhibition of lipid peroxidation at 6 μmol/L: Fig. 1B
Method in brief: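 Rat liver mitochondria (1 mg/mL, standard medium pH 7.4) with test compound (6 μmol/L). Peroxidation started with FeCl2 20 μmol/L/ascorbate 100 μmol/L and run 30 min. TCA-TBA-HCl stock plus 0.02% BHT added, then heated 15 min in a hot-water bath, cooled and centrifuged. A532 read; MDA calculated with ε532=1.5×10^5 mol/(L·cm). Three independent experiments.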

[3] = test system: energized hepatic mitochondria (mPTP opening); experiment: Mitochondrial swelling; assay type: biochemical, rat; details: Fig. 5B; for induction of mitochondrial swelling at 10 μmol/L: 10 μmol/L alone
Method in brief: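 Energized rat hepatic mitochondria (1 mg/mL) in sucrose/HEPES/glutamate/malate medium, pH 7.4. Swelling followed as apparent A540 change after adding test compound (concentration series; 10 μmol/L alone or with Ca2+ 0.1 μmol/L). CsA 1 μmol/L added to suspensions containing 20 μmol/L compound. […]; mean±SEM of three independent experiments.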

human hepatic L02 cells = experiment: Antiproliferative activity, SRB assay, L02; assay type: cell-based
Method in brief: as §2

[4] = test system: diploid human WI38 fibroblasts; experiment: Antiproliferative activity, SRB assay, WI38; assay type: cell-based
Method in brief: as §2

[5] = test system: H2O2 production in energized hepatic mitochondria; experiment: Mitochondrial H2O2 production; assay type: biochemical, rat; details: DCFDA, Fig. 2B
Method in brief: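 DCFDA (8 μmol/L) added to energized rat hepatic mitochondria (1 mg/mL) in standard medium (sucrose 250, HEPES 10, glutamate 10, malate 5 mmol/L; pH 7.4). Test compound added; incubated 15 or 30 min in the dark at 25 °C. Fluorescence ex 485/em 521 nm, expressed as percent of control. Mean±SEM, three independent experiments.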

[6] = test system: cyt c release from energized mitochondria; experiment: Cyt c release from mitochondria; assay type: biochemical, rat; details: Fig. 7D
mitochondrial SOD = experiment: Mitochondrial SOD activity; assay type: biochemical, rat; details: 10 μmol/L, 15 and 30 min
Method in brief: as §1

CAT = biological target: T1, CAT (Rattus norvegicus, UniProt P04762); experiment: Mitochondrial CAT activity; assay type: biochemical; details: 10 μmol/L, 15 and 30 min
T1 sequence (P04762 1-527): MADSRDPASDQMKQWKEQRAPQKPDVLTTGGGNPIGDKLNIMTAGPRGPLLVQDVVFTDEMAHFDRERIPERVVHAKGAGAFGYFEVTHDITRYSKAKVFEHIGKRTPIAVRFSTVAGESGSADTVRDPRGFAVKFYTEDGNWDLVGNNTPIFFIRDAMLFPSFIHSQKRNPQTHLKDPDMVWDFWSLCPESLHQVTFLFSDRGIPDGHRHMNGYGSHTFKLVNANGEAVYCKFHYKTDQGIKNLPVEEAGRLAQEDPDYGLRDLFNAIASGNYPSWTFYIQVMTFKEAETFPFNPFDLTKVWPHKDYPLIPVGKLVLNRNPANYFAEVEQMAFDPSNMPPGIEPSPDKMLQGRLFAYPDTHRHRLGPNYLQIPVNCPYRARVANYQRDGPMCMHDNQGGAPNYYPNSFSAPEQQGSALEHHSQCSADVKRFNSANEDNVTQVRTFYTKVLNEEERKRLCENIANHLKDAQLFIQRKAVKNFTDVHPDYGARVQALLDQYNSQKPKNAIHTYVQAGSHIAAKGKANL
Method in brief: as §1

Question: Which results are given for `CCCC[P+](c1ccccc1)(c1ccccc1)c1ccccc1` [ButylTPP]?
Answer: effect on GSH-Px activity (GSH-Px): did not alter; TI 24 h [1]: 4.76; TI 48 h [1]: 5.58; IC50 ([1]; read-out: IC50 HepG2 24 h, HepG2, 24 h, SRB): 25.4 ± 1.02 µM; IC50 ([1]; read-out: IC50 HepG2 48 h, HepG2, 48 h, SRB): 12.8 ± 0.87 µM; inhibition of lipid peroxidation at 6 μmol/L [2]: ineffective; induction of mitochondrial swelling at 10 μmol/L [3]: triggered swelling; IC50 (human hepatic L02 cells; read-out: IC50 L02 24 h, L02, 24 h, SRB): 121 ± 9.97 µM; IC50 (human hepatic L02 cells; read-out: IC50 L02 48 h, L02, 48 h, SRB): 71.4 ± 6.64 µM; IC50 ([4]; read-out: IC50 WI38 24 h, WI38, 24 h, SRB): 179 ± 3.73 µM; IC50 ([4]; read-out: IC50 WI38 48 h, WI38, 48 h, SRB): 88.5 ± 3.95 µM; effect on endogenous H2O2 levels at 10 μmol/L [5]: did not affect; induction of cyt c release at 10 μmol/L [6]: had no effects; effect on SOD activity (mitochondrial SOD): did not alter; effect on CAT activity (CAT): did not alter

Question: How did the IC50 ([1]; Homo sapiens, HepG2, 24 h, read-out: IC50 HepG2 24 h, HepG2, 24 h, SRB) turn out when `O=C(O)/C=C/c1ccc(O)c(O)c1` [CaA, caffeic acid] was run?
Answer: Its IC50 is 201 ± 3.88 µM.

Question: And the IC50 ([1]; Homo sapiens, HepG2, 48 h, read-out: IC50 HepG2 48 h, HepG2, 48 h, SRB)?
Answer: The IC50 was 93 ± 1.35 µM.

Question: And the “TI 24 h” value [1]?
Answer: The value was 2.01.

Question: What about the “TI 48 h” value [1] of the same compound?
Answer: Its value is 1.68.

Question: What about the “inhibition of lipid peroxidation at 6 μmol/L” value [2] of the same compound?
Answer: The value was “ineffective”.

Question: And the “effect on lipid peroxidation, various concentrations” value ([2]; Fig. 1A)?
Answer: Its value is “no effect”.

Question: What about the “mitochondrial swelling with Ca2+” value ([3]; 10 μmol/L + 0.1 μmol/L Ca2+) of the same compound?
Answer: The value was “failed to cause swelling”.

Question: What about the “induction of mitochondrial swelling at 10 μmol/L” value [3] of the same compound?
Answer: The value was “neither MitoCA nor CaA induced swelling”.

Question: What about the IC50 (human hepatic L02 cells; Homo sapiens, L02, 24 h, read-out: IC50 L02 24 h) of the same compound?
Answer: Its IC50 is 403 ± 18.9 µM.

Question: And the IC50 (human hepatic L02 cells; Homo sapiens, L02, 48 h, read-out: IC50 L02 48 h)?
Answer: Its IC50 is 156 ± 8.83 µM.

Question: What about the IC50 ([4]; Homo sapiens, WI-38, 24 h, read-out: IC50 WI38 24 h) of the same compound?
Answer: Its IC50 is 281 ± 9.47 µM.

Question: What about the IC50 ([4]; Homo sapiens, WI-38, 48 h, read-out: IC50 WI38 48 h) of the same compound?
Answer: Its IC50 is 198 ± 7.78 µM.

Question: What about the “induction of cyt c release at 10 μmol/L” value [6] of the same compound?
Answer: Its value is “had no effects”.
